Measured values taken from ChEMBL document CHEMBL1135416, “Nonpeptide bradykinin B2 receptor antagonists: conversion of rodent-selective bradyzide analogues into potent, orally-active human bradykinin B2 receptor antagonists” (J Med Chem, 2002).
Converted amounts (≈) assume the structure as drawn.

Key:
B2 bradykinin receptor [1] = target: T1, B2 bradykinin receptor (Rattus norvegicus, UniProt P25023); assay: Inhibition of specific binding of [3H]-BK (1 nM) to rat Bradykinin receptor B2 by 50% in NG108-15 cell membranes; parameters: species or system Membrane
T1 sequence (P25023 whole entry): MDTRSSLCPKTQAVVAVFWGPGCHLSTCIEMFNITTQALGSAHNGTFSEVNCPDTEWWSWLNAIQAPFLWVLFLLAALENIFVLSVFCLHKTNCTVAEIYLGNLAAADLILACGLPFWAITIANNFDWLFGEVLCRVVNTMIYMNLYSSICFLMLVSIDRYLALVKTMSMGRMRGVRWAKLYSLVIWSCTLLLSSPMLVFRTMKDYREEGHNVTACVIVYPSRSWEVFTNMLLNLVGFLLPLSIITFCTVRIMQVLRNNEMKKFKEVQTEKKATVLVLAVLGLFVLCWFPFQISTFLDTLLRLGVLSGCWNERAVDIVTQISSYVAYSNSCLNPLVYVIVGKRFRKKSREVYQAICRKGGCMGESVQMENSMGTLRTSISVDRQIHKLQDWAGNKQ
How it was run: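 NG108-15 cell membranes (rodent B2) were diluted to about 0.3 mg/mL protein in 25 mM potassium phosphate pH 6.5 with 1 mM EGTA, 0.1 mM bacitracin, chymostatin and BSA. [3H]BK was 1 nM and nonspecific binding was set with 10 µM BK. Incubation was 60 min at 4 °C, followed by PEI-soaked GF/B filtration, a cold phosphate pH 6.5 wash and scintillation counting. Ki was derived from IC50 (Cheng–Prusoff). Data are mean ± SEM of ≥3 experiments in triplicate.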

B2 bradykinin receptor [2] = target: T2, B2 bradykinin receptor (Homo sapiens, UniProt P30411); assay: Displacement of [3H]BK (1 nM) from human Bradykinin receptor B2 expressed in Cos-7 cells; type: cell-based
T2 sequence (P30411 whole entry): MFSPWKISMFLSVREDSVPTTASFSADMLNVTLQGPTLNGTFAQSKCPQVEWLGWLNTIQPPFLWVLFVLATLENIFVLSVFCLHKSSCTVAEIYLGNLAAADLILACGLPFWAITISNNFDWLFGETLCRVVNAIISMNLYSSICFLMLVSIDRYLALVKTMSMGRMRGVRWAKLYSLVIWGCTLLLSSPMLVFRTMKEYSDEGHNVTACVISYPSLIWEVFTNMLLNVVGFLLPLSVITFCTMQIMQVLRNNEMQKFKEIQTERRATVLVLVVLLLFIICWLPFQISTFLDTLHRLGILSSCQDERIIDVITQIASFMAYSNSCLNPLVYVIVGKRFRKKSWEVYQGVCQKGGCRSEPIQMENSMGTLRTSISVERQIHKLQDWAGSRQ
How it was run: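 [3H]BK was 1 nM and nonspecific binding was set with 10 µM BK. Incubation was 60 min at 4 °C, then GF/B filtration, a cold 50 mM Tris pH 7.4 wash and counting. Ki was derived from IC50 (Cheng–Prusoff). Data are mean ± SEM of ≥3 triplicate experiments.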

Rattus norvegicus [3] = species on record: Rattus norvegicus; assay: Reversal of FCAT-induced mechanical […] in rats; type: functional
How it was run: (§1)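 Female Sprague-Dawley rats (100-120 g) under light enflurane received 100 µL FCA into one knee. Three to six days later, each hind paw was placed on a pressure transducer with the uninjected leg bearing 100 g, and the load tolerated by the injected leg was read half-hourly. Compounds were given after three control readings. The response was expressed as % maximal reversal (100% = equal load on both legs).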

B2 bradykinin receptor [4] = target: T1, B2 bradykinin receptor; assay: Inhibition of increase in [Ca2+] efflux from NG108-15 cells caused by activation of rat Bradykinin receptor B2; type: functional, cell-based
Rattus norvegicus [5] = species on record: Rattus norvegicus; assay: Reversal of turpentine-induced mechanical […] in rats; type: functional
How it was run: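 Rats received an intraplantar injection of 50 µL turpentine/paraffin (1:1) into the left hind paw. Three days later, compound or vehicle was given orally or iv, and the paw withdrawal threshold (mean of two readings) was taken 1 h later. ED50 was the dose giving 50% of maximum reversal. Efficacy was the maximum reversal as % of the pre-turpentine threshold.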

B2 bradykinin receptor [6] = target: T2, B2 bradykinin receptor; assay: Antagonism of the [Ca2+] efflux actions of the human Bradykinin receptor B2 (SK-N-SH neuroblastoma); type: functional
B2 bradykinin receptor [7] = target: T2, B2 bradykinin receptor; assay: Antagonism of the [Ca2+] efflux actions of the human Bradykinin receptor B2 (WI38 fibroblasts); type: functional
B2 bradykinin receptor [8] = target: T1, B2 bradykinin receptor; assay: Inhibition of Bradykinin receptor B2-mediated contractions of rat uterus smooth muscle; type: functional, tissue-based
[9] = Solubility at pH 7.4; type: physicochemical; conditions: buffer
B2 bradykinin receptor [10] = target: T2, B2 bradykinin receptor; assay: Antagonism of the [Ca2+] efflux actions of human Bradykinin receptor B2 (SK-N-SH neuroblastoma); type: functional
B2 bradykinin receptor [11] = target: T2, B2 bradykinin receptor; assay: Antagonism of the [Ca2+] efflux actions of human Bradykinin receptor B2 (WI38 fibroblasts); type: functional
Rattus norvegicus [12] = species on record: Rattus norvegicus; assay: Oral efficacy against FCAT-induced mechanical […] in rats; type: functional; how it was run: as §1
Rattus norvegicus [13] = species on record: Rattus norvegicus; assay: Duration of action (excess) in FCAT-induced mechanical […] in rats; type: functional

| Compound | Ki (B2 bradykinin receptor [1]) [nM] | Ki (B2 bradykinin receptor [2]) [nM] | further results |
| --- | --- | --- | --- |
| CN(C)CCN(C)CCNC(=O)c1cccn1S(=O)(=O)c1ccc(N/N=C(\S)NC2c3ccccc3CCc3ccccc32)c([N+](=O)[O-])c1 | 64.5 | 1.47 | – |
| CN(C)CCCN(C)CCNC(=O)[C@@H]1CCCN1S(=O)(=O)c1ccc(N/N=C(\S)NC2c3ccccc3-c3ccccc32)c([N+](=O)[O-])c1 | – | 645 | – |
| CN(C)CCN(C)CCNC(=O)[C@@H]1CCCN1S(=O)(=O)c1ccc(NNC(=S)NC2c3ccccc3CCc3ccccc32)c([N+](=O)[O-])c1 | 14.5 | 4.67 | – |
| CN(C)CCCN(C)CCCNC(=O)[C@@H]1CCCN1S(=O)(=O)c1ccc(N/N=C(\S)NC(c2ccccc2)c2ccccc2)c([N+](=O)[O-])c1 | 0.31 | 95 | – |
| CN(C)CCCN(C)CCNC(=O)[C@@H]1CCCN1S(=O)(=O)c1ccc(N/N=C(\S)NC(c2ccccc2)c2ccccc2)c([N+](=O)[O-])c1 | 0.023 | 119 | – |
| CN(C)CCN(C)CCNC(=O)[C@@H]1CCCN1S(=O)(=O)c1ccc(NNC(=O)NC(c2ccccc2)c2ccccc2)c(Cl)c1 | 7.3 | – | – |
| CN(C)CCCN(C)CCNC(=O)c1cccn1S(=O)(=O)c1ccc(NNC(=O)NC2c3ccccc3CCc3ccccc32)c([N+](=O)[O-])c1 | 176 | 2.79 | ED50 (Rattus norvegicus [3]): 0.027 µmol/kg; IC50 (B2 bradykinin receptor [4]): 141 nM; ED50 (Rattus norvegicus [5]): 0.32 µmol/kg; IC50 (B2 bradykinin receptor [6]): 12 nM; IC50 (B2 bradykinin receptor [7]): 55 nM; IC50 (B2 bradykinin receptor [8]): 1.9 nM; solubility [9]: 400 µg/mL (≈ 569 µM) |
| CN(C)CCCN(C)CCNC(=O)[C@@H]1CCCN1S(=O)(=O)c1ccc(NNC(=O)NC2c3ccccc3CCc3ccccc32)c([N+](=O)[O-])c1 | 10.7 | 0.79 | ED50 (Rattus norvegicus [3]): 0.043 µmol/kg; IC50 (B2 bradykinin receptor [4]): 105 nM; IC50 (B2 bradykinin receptor [10]): 91 nM; ED50 (Rattus norvegicus [5]): 0.11 µmol/kg; IC50 (B2 bradykinin receptor [11]): 17 nM; IC50 (B2 bradykinin receptor [8]): 2.4 nM |
| CN(C)CCN(C)CCNC(=O)[C@@H]1CCCN1S(=O)(=O)c1ccc(NNC(=S)NC(c2ccccc2)c2ccccc2)c([N+](=O)[O-])c1 | – | 772 | ED50 (Rattus norvegicus [12]): 0.84 µmol/kg; Time (Rattus norvegicus [13]): 4 h |

Further lines, with some results ahead:

| Ki (B2 bradykinin receptor [1]) [nM] | Ki (B2 bradykinin receptor [2]) [nM] | Compound | further results |
| --- | --- | --- | --- |
| 5.46 | 34.1 | CN(C)CCN(C)CCNC(=O)[C@@H]1CCCN1S(=O)(=O)c1ccc(N/N=C(\S)NC(c2ccccc2Cl)c2ccccc2Cl)c([N+](=O)[O-])c1 | – |
| – | 237 | CN(C)CCN(C)CCNC(=O)c1cccn1S(=O)(=O)c1ccc(NNC(=S)NC(c2ccccc2)c2ccccc2)c([N+](=O)[O-])c1 | – |
| – | 1430 | CN(C)CCN(C)CCNC(=O)[C@H]1CCCN1S(=O)(=O)c1ccc(NNC(=S)NC(c2ccccc2)c2ccccc2)c([N+](=O)[O-])c1 | – |
| – | 253 | CN(C)CCCN(C)CCNC(=O)c1cccn1S(=O)(=O)c1ccc(NNC(=O)NC2c3ccccc3CCc3ccccc32)c(Cl)c1 | – |
